Laboratory results from ChEMBL document CHEMBL4020705, “Investigation of aryl isonitrile compounds with potent, broad-spectrum antifungal activity” (Bioorg Med Chem, 2017).
Values after ≈ are worked out from the molar mass of the structure shown.

What was measured:
Candida albicans [1] = experiment: Fungicidal activity against Candida albicans NR-29448 after 18 hrs; assay type: functional; conditions: NR-29448, 18 h, read-out: MFC99.9
In short: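 Starting from the MIC plate, 5 μL aliquots are taken from wells with no growth and spotted onto YPD agar. After 18 h at 37 °C, MFC is recorded as the concentration giving a >99.9% decrease in CFU.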

Candida albicans [2] = experiment: Antifungal activity against Candida albicans NR-29448 after 44 hrs by broth dilution assay; assay type: functional; conditions: NR-29448, 44 h
In short: (§1)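 Yeast broth microdilution per CLSI M27-A3, in RPMI-1640. Incubation is at 37 °C for at least 44 h. MIC is the lowest concentration with no visible growth, read by eye.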

Cryptococcus neoformans = experiment: Antifungal activity against Cryptococcus neoformans NR-41292 after 68 hrs by broth dilution assay; assay type: functional; conditions: NR-41292, 68 h
In short: (§2)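 Cryptococcus MIC follows CLSI M27-A3 broth dilution in RPMI-1640. Incubation is at 37 °C for 68 h, and the MIC is read by visual inspection.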

Candida tropicalis [3] = experiment: Antifungal activity against Candida tropicalis ATCC 13803 after 44 hrs by broth dilution assay; assay type: functional; conditions: ATCC 13803, 44 h; in short: as §1
Nakaseomyces glabratus [4] = experiment: Antifungal activity against Candida glabrata ATCC 66032 after 44 hrs by broth dilution assay; assay type: functional; conditions: ATCC 66032, 44 h; in short: as §1
Aspergillus niger [5] = experiment: Antifungal activity against Aspergillus niger ATCC 6275 after 44 hrs by broth dilution assay; conditions: ATCC 6275, 44 h
Nakaseomyces glabratus [6] = experiment: Antifungal activity against Candida glabrata ATCC MYA-2950 after 44 hrs by broth dilution assay; assay type: functional; conditions: ATCC MYA-2950, 44 h; in short: as §1
[7] = system: Cryptococcus gattii species complex; experiment: Antifungal activity against Cryptococcus gattii NR-43209 after 68 hrs by broth dilution assay; assay type: functional, Cryptococcus bacillisporus; conditions: NR-43209, 68 h; in short: as §2
Pichia kudriavzevii [8] = experiment: Antifungal activity against Candida krusei ATCC 34135 after 44 hrs by broth dilution assay; assay type: functional; conditions: ATCC 34135, 44 h; in short: as §1
[9] = system: Cryptococcus gattii species complex; experiment: Antifungal activity against Cryptococcus gattii NR-43208 after 68 hrs by broth dilution assay; assay type: functional, Cryptococcus bacillisporus; conditions: NR-43208, 68 h; in short: as §2
Candida albicans [10] = experiment: Antifungal activity against Candida albicans NR-29446 after 44 hrs by broth dilution assay; assay type: functional; conditions: NR-29446, 44 h; in short: as §1
Aspergillus fumigatus [11] = experiment: Antifungal activity against Aspergillus fumigatus NR-35302 after 44 hrs by broth dilution assay; conditions: NR-35302, 44 h
Candida albicans [12] = experiment: Antifungal activity against Candida albicans ATCC 29351 after 44 hrs by broth dilution assay; assay type: functional; conditions: ATCC 29351, 44 h; in short: as §1
Aspergillus brasiliensis = experiment: Antifungal activity against Aspergillus brasiliensis ATCC 16404 after 44 hrs by broth dilution assay; conditions: ATCC 16404, 44 h
Candida albicans [13] = experiment: Antifungal activity against Candida albicans ATCC 64124 after 44 hrs by broth dilution assay; assay type: functional; conditions: ATCC 64124, 44 h; in short: as §1
Candida albicans [14] = experiment: Antifungal activity against Candida albicans ATCC 27365 after 44 hrs by broth dilution assay; assay type: functional; conditions: ATCC 27365, 44 h; in short: as §1
Candida tropicalis [15] = experiment: Antifungal activity against Candida tropicalis ATCC 1369 after 44 hrs by broth dilution assay; assay type: functional; conditions: ATCC 1369, 44 h; in short: as §1
Aspergillus niger [16] = experiment: Antifungal activity against Aspergillus niger ATCC 16888 after 44 hrs by broth dilution assay; conditions: ATCC 16888, 44 h
Pichia kudriavzevii [17] = experiment: Antifungal activity against Candida krusei ATCC 14243 after 44 hrs by broth dilution assay; assay type: functional; conditions: ATCC 14243, 44 h; in short: as §1
Candida albicans [18] = experiment: Antifungal activity against Candida albicans ATCC MYA 573 after 44 hrs by broth dilution assay; assay type: functional; conditions: ATCC MYA 573, 44 h; in short: as §1
Aspergillus fumigatus [19] = experiment: Antifungal activity against Aspergillus fumigatus NR-35301 after 44 hrs by broth dilution assay; conditions: NR-35301, 44 h
Candida albicans [20] = experiment: Antifungal activity against Candida albicans NR-29368 after 44 hrs by broth dilution assay; assay type: functional; conditions: NR-29368, 44 h; in short: as §1
HRT-18 cell line [21] = experiment: Cytotoxicity against human HRT18 cells assessed as cell viability at 256 uM after 2 hrs by MTS assay; assay type: cell-based; conditions: hrt-18, 2 h
In short: (§3)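 HRT-18 cells are grown in RPMI-1640 with 10% fetal horse serum at 37 °C, 5% CO2. Compounds are added in triplicate for 2 h, with DMSO-matched vehicle controls. MTS is then added for 4 h and absorbance read at 490 nm. Viability is given as % of DMSO control, mean ± SD. Two-way ANOVA with Dunnett's test.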

Candida parapsilosis = experiment: Antifungal activity against Candida parapsilosis ATCC 22019 after 44 hrs by broth dilution assay; assay type: functional; conditions: Lodderomyces parapsilosis, ATCC 22019, 44 h; in short: as §1
HRT-18 cell line [22] = experiment: Cytotoxicity against human HRT18 cells assessed as cell viability at 128 uM after 2 hrs by MTS assay; assay type: cell-based; conditions: hrt-18, 2 h; in short: as §3

Structure (SMILES): N#Cc1ccccc1-c1ccccc1
- MFC (Candida albicans [1]): > 64 µM
- MIC (Candida albicans [2]): 0.5 µM (≈ 0.0896 µg/mL)

Structure (SMILES): CC/C(=C\c1ccccc1C#N)c1ccc(OC)cc1
- MFC (Candida albicans [1]): > 64 µM
- MIC (Candida albicans [2]): > 64 µM

Structure (SMILES): N#Cc1cccc(/C=C/c2ccccc2)c1
- MFC (Candida albicans [1]): 32 µM (≈ 6.57 µg/mL)
- MIC (Candida albicans [2]): 4 µM (≈ 0.821 µg/mL)

Structure (SMILES): N#Cc1ccccc1C=C1CCCCC1
- MFC (Candida albicans [1]): > 64 µM
- MIC (Candida albicans [2]): 4 µM (≈ 0.789 µg/mL)

Structure (SMILES): Nc1ccccc1/C=C/c1ccccc1
- MIC (Candida albicans [2]): 64 µM (≈ 12.5 µg/mL)

Structure (SMILES): CCCCc1ccc(/C=C/c2ccccc2C#N)cc1
- MFC (Candida albicans [1]): 64 µM (≈ 16.7 µg/mL)
- MIC (Candida albicans [2]): 8 µM (≈ 2.09 µg/mL)

Structure (SMILES): COc1ccc(/C=C/c2ccccc2C#N)cc1
- MFC (Candida albicans [1]): > 64 µM
- MIC (Candida albicans [2]): 1 µM (≈ 0.235 µg/mL)

Structure (SMILES): CC/C(=C\c1ccccc1)c1ccccc1
- MFC (Candida albicans [1]): > 64 µM
- MIC (Candida albicans [2]): > 64 µM

Structure (SMILES): OC(Cn1cncn1)(Cn1cncn1)c1ccc(F)cc1F [FLUCONAZOLE]
- MIC (Cryptococcus neoformans): 8 µM (≈ 2.45 µg/mL)
- MIC (Candida tropicalis [3]): > 64 µM
- MIC (Nakaseomyces glabratus [4]): > 64 µM
- MIC (Aspergillus niger [5]): > 64 µM
- MIC (Nakaseomyces glabratus [6]): > 64 µM
- MIC [7]: 8 µM (≈ 2.45 µg/mL)
- MIC (Pichia kudriavzevii [8]): 64 µM (≈ 19.6 µg/mL)
- MIC [9]: 8 µM (≈ 2.45 µg/mL)
- MIC (Candida albicans [10]): > 64 µM
- MIC (Aspergillus fumigatus [11]): > 64 µM
- MIC (Candida albicans [12]): ≤ 0.5 µM
- MIC (Aspergillus brasiliensis): > 64 µM
- MIC (Candida albicans [13]): > 64 µM
- MIC (Candida albicans [14]): 1 µM (≈ 0.306 µg/mL)
- MIC (Candida tropicalis [15]): > 64 µM
- MFC (Candida albicans [1]): > 64 µM
- MIC (Aspergillus niger [16]): > 64 µM
- MIC (Pichia kudriavzevii [17]): 64 µM (≈ 19.6 µg/mL)
- MIC (Candida albicans [2]): 0.5 µM (≈ 0.153 µg/mL)
- MIC (Candida albicans [18]): > 64 µM
- MIC (Aspergillus fumigatus [19]): > 64 µM
- MIC (Candida albicans [20]): > 64 µM

Structure (SMILES): COc1cccc(/C=C/c2ccccc2C#N)c1
- MIC (Candida albicans [2]): 16 µM (≈ 3.76 µg/mL)

Structure (SMILES): N#Cc1ccccc1/C=C/c1ccc(F)cc1
- MIC (Candida albicans [2]): 64 µM (≈ 14.3 µg/mL)

Structure (SMILES): N#Cc1ccccc1/C=C/c1ccccc1
- MFC (Candida albicans [1]): > 64 µM
- MIC (Candida albicans [2]): > 64 µM

Structure (SMILES): N#Cc1ccccc1/C=C/c1ccc([N+](=O)[O-])cc1
- MFC (Candida albicans [1]): 64 µM (≈ 16 µg/mL)
- MIC (Candida albicans [2]): 8 µM (≈ 2 µg/mL)

Structure (SMILES): N#Cc1ccc(/C=C/c2ccccc2)cc1
- MIC (Cryptococcus neoformans): ≤ 0.5 µM
- MIC (Candida tropicalis [3]): 4 µM (≈ 0.821 µg/mL)
- MIC (Nakaseomyces glabratus [4]): 8 µM (≈ 1.64 µg/mL)
- MIC (Aspergillus niger [5]): > 64 µM
- MIC (Nakaseomyces glabratus [6]): 8 µM (≈ 1.64 µg/mL)
- MIC [7]: ≤ 0.5 µM
- MIC (Pichia kudriavzevii [8]): 16 µM (≈ 3.28 µg/mL)
- MIC [9]: ≤ 0.5 µM
- MIC (Candida albicans [10]): 1 µM (≈ 0.205 µg/mL)
- MIC (Aspergillus fumigatus [11]): 32 µM (≈ 6.57 µg/mL)
- MIC (Candida albicans [12]): 1 µM (≈ 0.205 µg/mL)
- Activity (HRT-18 cell line [21]): Non-Toxic
- MIC (Aspergillus brasiliensis): > 64 µM
- MIC (Candida parapsilosis): 2 µM (≈ 0.411 µg/mL)
- MIC (Candida albicans [13]): 2 µM (≈ 0.411 µg/mL)
- MIC (Candida albicans [14]): 1 µM (≈ 0.205 µg/mL)
- MIC (Candida tropicalis [15]): 16 µM (≈ 3.28 µg/mL)
- MFC (Candida albicans [1]): > 64 µM
- Activity (HRT-18 cell line [22]): Non-Toxic
- MIC (Aspergillus niger [16]): > 64 µM
- MIC (Pichia kudriavzevii [17]): 32 µM (≈ 6.57 µg/mL)
- MIC (Candida albicans [2]): 2 µM (≈ 0.411 µg/mL)
- MIC (Candida albicans [18]): 1 µM (≈ 0.205 µg/mL)
- MIC (Aspergillus fumigatus [19]): 64 µM (≈ 13.1 µg/mL)
- MIC (Candida albicans [20]): 2 µM (≈ 0.411 µg/mL)

Structure (SMILES): C/C(=C\c1ccccc1C#N)c1ccccc1
- MFC (Candida albicans [1]): > 64 µM
- MIC (Candida albicans [2]): 8 µM (≈ 1.75 µg/mL)
